In ChEMBL document CHEMBL3877301 (J Med Chem, 2016):

How the values were obtained:
Adenosine receptor A1 = target: T1, Adenosine receptor A1 (Homo sapiens, UniProt P30542); assay: Displacement of [3H]DPCPX from human adenosine A1 receptor expressed in CHO cell membranes measured after 90 mins by scintillation counting method
T1 sequence (P30542 whole entry): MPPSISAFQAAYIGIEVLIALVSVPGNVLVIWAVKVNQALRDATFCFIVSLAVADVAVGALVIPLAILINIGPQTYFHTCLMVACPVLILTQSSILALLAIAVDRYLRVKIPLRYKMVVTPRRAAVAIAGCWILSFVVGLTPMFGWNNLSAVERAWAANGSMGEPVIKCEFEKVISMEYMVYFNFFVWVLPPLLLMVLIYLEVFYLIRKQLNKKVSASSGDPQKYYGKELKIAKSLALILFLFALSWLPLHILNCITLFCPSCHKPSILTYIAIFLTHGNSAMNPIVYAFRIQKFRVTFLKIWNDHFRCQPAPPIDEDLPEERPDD
Outline: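 Membranes came from CHO cells stably transfected with hA1 AR. Cells were scraped into ice-cold hypotonic buffer (5 mM Tris HCl, 1 mM EDTA, pH 7.4), homogenized, and spun at 40000g for 30 min at 4 °C. Membranes (50 μg protein/100 μL) were incubated with 1 nM [3H]-DPCPX and varied test concentrations at 25 °C for 90 min in 50 mM Tris HCl, pH 7.4.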

Adenosine receptor A3 = target: T2, Adenosine receptor A3 (Homo sapiens, UniProt P0DMS8); assay: Displacement of [125I]AB-MECA from human adenosine A3 receptor expressed in CHO cell membranes measured after 120 mins by scintillation counting method
T2 sequence (P0DMS8 whole entry): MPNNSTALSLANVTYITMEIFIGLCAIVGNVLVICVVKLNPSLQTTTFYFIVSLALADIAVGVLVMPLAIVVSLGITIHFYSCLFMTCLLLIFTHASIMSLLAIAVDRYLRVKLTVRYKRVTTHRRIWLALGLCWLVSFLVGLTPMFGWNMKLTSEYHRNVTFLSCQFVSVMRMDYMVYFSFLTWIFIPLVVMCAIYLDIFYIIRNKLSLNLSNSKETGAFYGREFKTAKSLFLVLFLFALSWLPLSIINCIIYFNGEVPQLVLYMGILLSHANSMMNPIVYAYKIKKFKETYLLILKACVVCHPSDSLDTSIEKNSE

Adenosine receptor A2b = target: T3, Adenosine receptor A2b (Homo sapiens, UniProt P29275); assay: Inverse agonist activity at human adenosine A2B receptor expressed in CHO cells assessed as inhibition of cAMP accumulation measured after 150 mins in presence of [3H]cAMP by scintillation counting method; assay type: functional, cell-based
T3 sequence (P29275 whole entry): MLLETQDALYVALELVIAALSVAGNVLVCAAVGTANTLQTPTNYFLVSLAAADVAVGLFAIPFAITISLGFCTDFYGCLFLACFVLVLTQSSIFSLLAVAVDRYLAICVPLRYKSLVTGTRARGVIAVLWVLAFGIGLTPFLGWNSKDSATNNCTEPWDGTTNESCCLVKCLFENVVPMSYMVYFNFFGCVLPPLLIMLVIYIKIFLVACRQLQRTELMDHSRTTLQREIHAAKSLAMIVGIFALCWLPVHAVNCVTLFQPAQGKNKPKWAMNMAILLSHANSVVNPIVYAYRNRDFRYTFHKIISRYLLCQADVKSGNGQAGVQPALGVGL

Adenosine receptor A2a [1] = target: T4, Adenosine receptor A2a (Homo sapiens, UniProt P29274); assay: biochemical
T4 sequence (P29274 whole entry): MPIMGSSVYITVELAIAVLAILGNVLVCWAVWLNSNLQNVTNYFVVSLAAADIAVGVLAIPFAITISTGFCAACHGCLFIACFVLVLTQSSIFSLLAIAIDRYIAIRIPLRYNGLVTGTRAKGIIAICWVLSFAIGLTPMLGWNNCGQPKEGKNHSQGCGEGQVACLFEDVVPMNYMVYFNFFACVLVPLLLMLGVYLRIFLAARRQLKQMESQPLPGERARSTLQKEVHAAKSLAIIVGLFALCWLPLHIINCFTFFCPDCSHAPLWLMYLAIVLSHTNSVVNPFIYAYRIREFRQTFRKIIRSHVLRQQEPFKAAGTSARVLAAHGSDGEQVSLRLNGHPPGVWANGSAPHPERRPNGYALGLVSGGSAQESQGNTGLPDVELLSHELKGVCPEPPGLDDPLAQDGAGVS

Adenosine receptor A2a [2] = target: T4, Adenosine receptor A2a; assay: Inverse agonist activity at human adenosine A2A receptor expressed in CHO cells assessed as inhibition of cAMP accumulation measured after 150 mins in presence of [3H]cAMP by scintillation counting method; assay type: functional, cell-based
Adenosine receptor A2a [3] = target: T4, Adenosine receptor A2a; assay: Antagonist activity against human adenosine A2A receptor expressed in CHO cells assessed as inhibition of CGS21680-stimulated cAMP accumulation measured after 150 mins in presence of [3H]cAMP by scintillation counting method; assay type: functional, cell-based
[4] = target: T5, Adenosine receptor A1 (Homo sapiens) (UniProt P30542); assay: Inverse agonist activity at human adenosine A1 receptor expressed in CHO cells assessed as inhibition of cAMP accumulation at 10 uM measured after 150 mins in presence of [3H]cAMP by scintillation counting method relative to control; assay type: functional, cell-based
T5 sequence (whole entry): T1 sequence (P30542 whole entry)
Outline: (§1)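 Transfected CHO cells (hA1, hA2B or hA3) were grown adherently in DMEM/F12 with 10% fetal calf serum, penicillin, streptomycin, 2 mM L-glutamine and 0.2 mg/mL G418 at 37 °C in 5% CO2. Test compounds were applied at 10 μM. cAMP is reported as percent of basal level (100%), given as mean ± SEM.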

[5] = target: T6, Adenosine receptor A3 (Homo sapiens) (UniProt P0DMS8); assay: Inverse agonist activity at human adenosine A3 receptor expressed in CHO cells assessed as inhibition of cAMP accumulation at 10 uM measured after 150 mins in presence of [3H]cAMP by scintillation counting method relative to control; assay type: functional, cell-based; outline: as §1
T6 sequence (whole entry): T2 sequence (P0DMS8 whole entry)

[6] = target: T7, Adenosine receptor A2b (Homo sapiens) (UniProt P29275); assay: Inverse agonist activity at human adenosine A2B receptor expressed in CHO cells assessed as inhibition of cAMP accumulation at 10 uM measured after 150 mins in presence of [3H]cAMP by scintillation counting method relative to control; assay type: functional, cell-based; outline: as §1
T7 sequence (whole entry): T3 sequence (P29275 whole entry)

Mus musculus [7] = species on record: Mus musculus; assay: Analgesic activity in CD-1 mouse assessed as reduction in acetic acid-induced abdominal constrictions preincubated for 15 mins followed by acetic acid challenge measured for 30 mins by writhing test; assay type: functional; details: for inhibition: Abdomen
Outline: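 Mice received acetic acid ip to induce abdominal constrictions; vehicle-treated mice served as controls. Test agents were given over a dose range. ED50 (mg/kg) was derived from the dose–response curve, and dose dependence was analysed by one-way ANOVA.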

Mus musculus [8] = species on record: Mus musculus; assay: Antinociceptive activity in CD-1 mouse assessed as increase in latency in response to heat stimulus measured for 15 mins by hot water tail immersion test; assay type: functional; details: CD-1, 0.25 h
Outline: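 Test agents were given to mice over a dose range before hot water tail immersion. ED50 (mg/kg) was derived from the dose–response curve, and the minimum effective dose was also noted.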

Adenosine receptor A2a [9] = target: T4, Adenosine receptor A2a; details: CHO

Nc1nc(NCCCc2ccccc2)nc2sc(-c3ccco3)nc12
Ki (Adenosine receptor A1): 49 nM | Ki (Adenosine receptor A3): 1140 nM | IC50 (Adenosine receptor A2b): 1770 nM | Ki (Adenosine receptor A2a [1]): 58 nM

Nc1nc(NCc2ccccc2)nc2sc(-c3ccco3)nc12
Ki (Adenosine receptor A1): 45 nM | Ki (Adenosine receptor A3): 37 nM | IC50 (Adenosine receptor A2b): 32 nM | IC50 (Adenosine receptor A2a [2]): 29 nM | IC50 (Adenosine receptor A2a [3]): 18 nM | inhibition [4]: 101% | inhibition [5]: 102% | inhibition [6]: 95% | Ki (Adenosine receptor A2a [1]): 22 nM

Nc1nc(NCCc2ccc(O)cc2)nc2sc(-c3ccco3)nc12
Ki (Adenosine receptor A1): 37 nM | Ki (Adenosine receptor A3): 1880 nM | IC50 (Adenosine receptor A2b): 482 nM | IC50 (Adenosine receptor A2a [2]): 25 nM | IC50 (Adenosine receptor A2a [3]): 21 nM | inhibition [4]: 102% | inhibition [5]: 101% | inhibition [6]: 92% | Ki (Adenosine receptor A2a [1]): 18 nM

Nc1nc(NCCc2ccc(O)c(O)c2)nc2sc(-c3ccco3)nc12
Ki (Adenosine receptor A1): 39 nM | Ki (Adenosine receptor A3): 546 nM | IC50 (Adenosine receptor A2b): 18 nM | Ki (Adenosine receptor A2a [1]): 40 nM

Nc1nc(NCCc2ccc(O)cc2)nc2nc(-c3ccco3)nn12 [ZM-241385]
inhibition [4]: 103% | inhibition [5]: 101% | inhibition [6]: 109% | inhibition (Mus musculus [7]): Dose-dependent effect | ED50 (Mus musculus [8]): > 10 mg/kg

COc1cccc(CNc2nc(N)c3nc(-c4ccco4)sc3n2)c1
inhibition [4]: 104% | inhibition [5]: 106% | inhibition [6]: 99% | inhibition (Mus musculus [7]): Dose-dependent effect | ED50 (Mus musculus [7]; CD-1, Abdomen): 0.158 mg/kg | ED50 (Mus musculus [8]): 0.926 mg/kg | KiH (Adenosine receptor A2a [9]): 6.71 nM

Nc1nc(NCc2cccc(O)c2)nc2sc(-c3ccco3)nc12
inhibition [4]: 96% | inhibition [5]: 98% | inhibition [6]: 95%

Nc1nc(NCCc2ccccc2)nc2sc(-c3ccco3)nc12
Ki (Adenosine receptor A1): 24 nM | Ki (Adenosine receptor A3): 217 nM | IC50 (Adenosine receptor A2b): 389 nM | IC50 (Adenosine receptor A2a [2]): 35 nM | IC50 (Adenosine receptor A2a [3]): 16 nM | inhibition [4]: 105% | inhibition [5]: 94% | inhibition [6]: 102% | Ki (Adenosine receptor A2a [1]): 30 nM

COc1cccc(CCNc2nc(N)c3nc(-c4ccco4)sc3n2)c1
Ki (Adenosine receptor A1): 0.92 nM | Ki (Adenosine receptor A3): 287 nM | IC50 (Adenosine receptor A2b): 47 nM | Ki (Adenosine receptor A2a [1]): 17 nM

Nc1nc(Nc2ccccc2)nc2sc(-c3ccco3)nc12
Ki (Adenosine receptor A1): 645 nM | Ki (Adenosine receptor A3): 321 nM | IC50 (Adenosine receptor A2b): 632 nM | Ki (Adenosine receptor A2a [1]): 782 nM

CN1CC[C@]23c4c5ccc(O)c4O[C@H]2[C@@H](O)C=C[C@H]3[C@H]1C5 [MORPHINE]
inhibition (Mus musculus [7]): Dose-dependent effect | ED50 (Mus musculus [8]): 1.14 mg/kg

Nc1nc(NCCc2cccc(O)c2)nc2sc(-c3ccco3)nc12
Ki (Adenosine receptor A1): 0.23 nM | Ki (Adenosine receptor A3): 76 nM | IC50 (Adenosine receptor A2b): 25 nM | Ki (Adenosine receptor A2a [1]): 16 nM

COc1ccccc1CNc1nc(N)c2nc(-c3ccco3)sc2n1
inhibition [4]: 106% | inhibition [5]: 91% | inhibition [6]: 94% | inhibition (Mus musculus [7]): Dose-dependent effect | minimal effective dose (Mus musculus [8]; read-out: MED): 0.01 mg/kg | KiH (Adenosine receptor A2a [9]): 5.23 nM

COc1ccc(CCNc2nc(N)c3nc(-c4ccco4)sc3n2)cc1OC
Ki (Adenosine receptor A1): 221 nM | Ki (Adenosine receptor A3): 824 nM | IC50 (Adenosine receptor A2b): 95 nM | Ki (Adenosine receptor A2a [1]): 91 nM

COc1ccc(CCNc2nc(N)c3nc(-c4ccco4)sc3n2)cc1
Ki (Adenosine receptor A1): 61 nM | Ki (Adenosine receptor A3): 2650 nM | IC50 (Adenosine receptor A2b): 553 nM | IC50 (Adenosine receptor A2a [2]): 42 nM | IC50 (Adenosine receptor A2a [3]): 31 nM | inhibition [4]: 93% | inhibition [5]: 105% | inhibition [6]: 103% | Ki (Adenosine receptor A2a [1]): 32 nM

COc1ccc(CNc2nc(N)c3nc(-c4ccco4)sc3n2)cc1
inhibition [4]: 100% | inhibition [5]: 104% | inhibition [6]: 97%
